Experimental data as given in ChEMBL document CHEMBL1152304, “Alteration of the bis-tetrahydrofuran core stereochemistries in asimicin can affect the cytotoxicity” (J Med Chem, 2008).

Experiments:
[1] = Cytotoxicity against human CFU-GM cells at 60 ug by disk diffusion assay; format: functional
How it was run: (§1)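 15 µL of sample dried overnight on 6.5 mm filter disk. Disk placed near edge of 60 mm dish of cells plated in soft agar, incubated 7-10 days. Zone of inhibition measured from disk edge to start of normal-sized colony formation, disk diameter taken as 200 units. Overly toxic samples diluted 1:4 or 1:10 and retested.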

[2] = Cytotoxicity against human H125M cells at 60 ug by disk diffusion assay; format: functional; how it was run: as §1
[3] = Cytotoxicity against human CFU-GM cells at 15 ug by disk diffusion assay; format: functional; how it was run: as §1
[4] = Inhibition of bovine heart mitochondrial complex1 activity; design: species or system Bos taurus
How it was run: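 Bovine heart submitochondrial particles, 15 µg/mL, in 0.25 M sucrose, 1 mM MgCl2, 50 mM phosphate pH 7.5. Inhibitor added at various concentrations and equilibrated 5 min. Reaction started with 150 µM NADH and followed spectrophotometrically at 340 nm. IC50 derived.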

L1210 [5] = assay: Cytotoxicity against mouse L1210 cells at 15 ug by disk diffusion assay; format: functional; how it was run: as §1
[6] = Cytotoxicity against human CFU-GM cells at 3.75 ug by disk diffusion assay; format: functional; how it was run: as §1
HCT-116 [7] = assay: Cytotoxicity against human HCT116 cells at 60 ug by disk diffusion assay; format: functional; how it was run: as §1
L1210 [8] = assay: Cytotoxicity against mouse L1210 cells at 60 ug by disk diffusion assay; format: functional; how it was run: as §1
HCT-116 [9] = assay: Cytotoxicity against human HCT116 cells; format: functional, cell-based
MC-38 [10] = assay: Cytotoxicity against mouse Colon 38 cells at 60 ug by disk diffusion assay; format: functional; how it was run: as §1
L1210 [11] = assay: Cytotoxicity against mouse L1210 cells at 3.75 ug by disk diffusion assay; format: functional; how it was run: as §1
MC-38 [12] = assay: Cytotoxicity against mouse Colon 38 cells at 3.75 ug by disk diffusion assay; format: functional; how it was run: as §1
MC-38 [13] = assay: Cytotoxicity against mouse Colon 38 cells at 15 ug by disk diffusion assay; format: functional; how it was run: as §1
CCRF-CEM = assay: Cytotoxicity against human CEM cells at 60 ug by disk diffusion assay; format: functional; how it was run: as §1

SMILES: CCCCCCCCCC[C@@H](O)[C@H]1CC[C@@H]([C@@H]2CC[C@H]([C@@H](O)CCCCCCCCCC[C@@H](O)CC3=C[C@H](C)OC3=O)O2)O1
- inhibition zone (IZ) [1]: 350 Zone units
- inhibition zone (IZ) [2]: 500 Zone units
- inhibition zone (IZ) [3]: 250 Zone units
- IC50 [4]: 2.5 nM
- inhibition zone (IZ) (L1210 [5]): 300 Zone units
- inhibition zone (IZ) [6]: 100 Zone units
- inhibition zone (IZ) (HCT-116 [7]): 550 Zone units
- inhibition zone (IZ) (L1210 [8]): 200 Zone units
- IC50 (HCT-116 [9]): 5.6 nM
- inhibition zone (IZ) (MC-38 [10]): 600 Zone units
- inhibition zone (IZ) (L1210 [11]): 150 Zone units
- inhibition zone (IZ) (MC-38 [12]): 650 Zone units
- inhibition zone (IZ) (MC-38 [13]): 800 Zone units
- inhibition zone (IZ) (CCRF-CEM): 150 Zone units

SMILES: CCCCCCCCCC[C@@H](O)[C@H]1CC[C@H]([C@H]2CC[C@H]([C@@H](O)CCCCCCCCCC[C@@H](O)CC3=C[C@H](C)OC3=O)O2)O1
- inhibition zone (IZ) [1]: 600 Zone units
- inhibition zone (IZ) [2]: 250 Zone units
- inhibition zone (IZ) [3]: 100 Zone units
- IC50 [4]: 3.3 nM
- inhibition zone (IZ) (L1210 [5]): 400 Zone units
- inhibition zone (IZ) [6]: 0 Zone units
- inhibition zone (IZ) (HCT-116 [7]): 600 Zone units
- inhibition zone (IZ) (L1210 [8]): 400 Zone units
- IC50 (HCT-116 [9]): 27 nM
- inhibition zone (IZ) (MC-38 [10]): 800 Zone units
- inhibition zone (IZ) (L1210 [11]): 50 Zone units
- inhibition zone (IZ) (MC-38 [12]): 650 Zone units
- inhibition zone (IZ) (MC-38 [13]): 750 Zone units
- inhibition zone (IZ) (CCRF-CEM): 100 Zone units
